Test results as given in ChEMBL document CHEMBL2040545, “Anti-influenza activity of marchantins, macrocyclic bisbibenzyls contained in liverworts” (2011).
Activity calls are given as the source filed them. No cut-off for these calls is given here.

Experiments:
[1] = molecular target: Polymerase acidic protein (Influenza A virus (A/Puerto Rico/8/1934(H1N1))) (UniProt P03433); assay: Inhibition of PA endonuclease at 10 uM; assay type: functional
Outline: (§1)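 Recombinant His-tagged influenza A PA N-terminal endonuclease domain from E. coli, purified on Ni2+-agarose and then Q anion exchange, used at about 0.1 µM (0.35 µg/100 µl). Buffer at pH 7.3, 1 µg M13mp18 single-stranded circular DNA as substrate, compound at 1 or 10 µM. Digestion read by agarose electrophoresis with ethidium bromide staining. No-enzyme control included.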

[2] = molecular target: Polymerase acidic protein (Influenza A virus (A/Puerto Rico/8/1934(H1N1))) (UniProt P03433); assay: Inhibition of PA endonuclease at 1 uM; assay type: functional; outline: as §1
[3] = molecular target: Polymerase acidic protein (Influenza A virus (A/Puerto Rico/8/1934(H1N1))) (UniProt P03433); assay: Inhibition of Influenza Viral Focus Formation at 50 uM relative to control; assay type: functional, cell-based; conditions: Canis lupus familiaris, MDCK
Outline: (§2)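 MDCK cells infected with B/Malaysia/2506/2004 at m.o.i. 0.001, adsorbed 30 min at 37 °C, washed. Compound (50, 12.5 or 3.1 µM, DMSO vehicle) added in growth medium, no pre-incubation. Supernatant sampled daily over 3 days at 37°C. Each sample titrated 10-fold on fresh MDCK, ethanol-fixed after 1 day. Foci stained with anti-NP serum and the PAP/DAB method, then counted as FFU/ml.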

[4] = molecular target: Polymerase acidic protein (Influenza A virus (A/Puerto Rico/8/1934(H1N1))) (UniProt P03433); assay: Inhibition of Influenza Viral Focus Formation at 13 uM relative to control; assay type: functional, cell-based; conditions: Canis lupus familiaris, MDCK; outline: as §2
[5] = (§3) Inhibition of Influenza Replication; assay type: functional, Canis lupus familiaris, MDCK
Outline: (§4)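 MDCK monolayers (MEM, 10% FBS, 37 °C). Compounds at 6.25–50 µM, DMSO vehicle, premixed 30 min at 37°C with TCID50 of A/Hiroshima/52/2006 (H3N2), A/Solomon/3/2006 (H1N1) or B/Malaysia/2506/2004, then added to PBS-washed cells. Incubated 4 days at 34°C, 5% CO2. Cells fixed in 10% formaldehyde; surviving cells stained with naphthol blue black.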

[6] = as §3; assay type: functional, Canis lupus familiaris, MDCK; outline: as §4; remark: listed apart in the source
[7] = as §3; assay type: functional, Canis lupus familiaris, MDCK; outline: as §4; remark: listed apart in the source

SMILES	inhibition [1]	inhibition [2]	inhibition [3] [%]	inhibition [4] [%]	Inhibition [5] [µM]	Inhibition [6] [µM]	Inhibition [7] [µM]
C[C@H]1OC(=O)C=C[C@@H]1O	inactive	inactive					
COc1ccc2c(c1)CCc1ccc(cc1)Oc1cc(ccc1O)CCc1ccc-2c(O)c1	inactive	inactive	5.56	-3.59			
COc1cc(/C=C/c2ccccc2)oc(=O)c1	inactive	inactive					
C=CCc1ccc(O)c(-c2cc(CC=C)ccc2O)c1	inactive	inactive					
C/C=C(\C)C(=O)CC1C2=CC(=O)[C@](C)(OC(C)=O)C(=O)C2=COC12OC(C)CCC2O (stereo partly specified)	inactive	inactive					
COc1ccc2ccc(=O)oc2c1CC=C(C)C	inactive	inactive					
COc1cc2c(cc1O)-c1ccc(O)cc1CCc1cc(O)c(O)c(c1)Oc1ccc(cc1)CC2	Active	inactive	5.11	-4.66			
COc1ccc(/C=C/c2cc(OC)cc(=O)o2)cc1	inactive	inactive					
COc1c2ccoc2c(OCC=C(C)C)c2oc(=O)ccc12	inactive	inactive					
COc1c2occc2cc2ccc(=O)oc12	inactive	inactive					
COc1c2ccoc2cc2oc(=O)ccc12	inactive	inactive					
COc1cccc2c1Oc1cccc(c1)CCc1cc(OC)c(OC)c(c1)Oc1ccc(cc1)CC2	inactive	inactive	5.78	-2.75			
COc1cc(O)cc(C(=O)c2cc(C)cc(OC)c2OC)c1CO	inactive	inactive					
CC(C)=CCOc1c2occc2cc2ccc(=O)oc12	inactive	inactive					
COc1cc(C)cc(C(=O)c2cc(O)cc(OC)c2CO)c1O	inactive	inactive					
CC1(C)OC1COc1c2occc2cc2ccc(=O)oc12 (stereo unspecified)	inactive	inactive					
COc1c2ccoc2c(OC)c2oc(=O)ccc12	inactive	inactive					

SMILES	inhibition [1]	inhibition [2]	inhibition [3] [%]	inhibition [4] [%]	Inhibition [5] [µM]	Inhibition [6] [µM]	Inhibition [7] [µM]
COc1cccc2c(-c3ccc(O)c4c(OC)cccc34)ccc(O)c12	inactive	inactive					
Oc1cc2cc(c1O)Oc1ccc(cc1)CCc1ccc(O)c(O)c1Oc1cccc(c1)CC2	Active	inactive					
CC(C)[C@@H](C)/C=C/[C@@H](C)[C@H]1CCC2=C3C=CC4=CCCC[C@]4(C)[C@H]3CC[C@@]21C	inactive	inactive					
Oc1ccc2cc1Oc1ccc(cc1)CCc1cccc(O)c1Oc1cccc(c1)CC2	inactive	inactive					
COC(=O)c1[nH]c(C(=O)OC)c(-c2c[nH]c3ccc(O)cc23)c1-c1c[nH]c2ccc(O)cc12	inactive	inactive					
C=CCc1ccc(O)c(-c2ccc(O)c(CC=C)c2)c1	inactive	inactive					
COC(=O)c1[nH]c(C(=O)OC)c(-c2c[nH]c3ccc(O)cc23)c1-c1c[nH]c2ccccc12	inactive	inactive					
COC1Cc2cccc(c2)Oc2c(O)cccc2CCc2ccc(cc2)Oc2cc1cc(O)c2O (stereo unspecified) [MARCHANTIN E]	Active	inactive	4.44	2.96	50	50	25
Oc1cc2cc(c1O)Oc1ccc(cc1)CCc1cccc(O)c1Oc1cccc(c1)CC2 [MARCHANTIN A]	Active	inactive	10.2	2.33			50
Oc1cccc(CCc2ccc(Oc3cc(CCc4cccc(O)c4)cc(O)c3O)cc2)c1 [PERROTETTIN F]	Active	inactive					50
COC1=CC(=O)O[C@@H](CCc2ccccc2)C1	inactive	inactive					
COC1=CC(=O)O[C@@H](/C=C/c2ccc3c(c2)OCO3)C1	inactive	inactive					
Oc1ccc2cc1Oc1ccc(cc1)CCc1cccc(c1)Oc1c(O)cccc1CC2	inactive	inactive					
Oc1ccc2c(c1)CCc1ccc(O)c(c1)Oc1ccc(cc1)CCc1cccc(c1)O2	inactive	inactive					
CC(C)=CCOc1c2ccoc2cc2oc(=O)ccc12	inactive	inactive					
COC1=CC(=O)O[C@@H](/C=C/c2ccccc2)C1	inactive	inactive					
